# Published values of several laboratories.
# Protocols differ between the studies behind these lines.
# Observed: cell growth or viability
SMILES,cell line,technique,time,IC50 [nM]
O=c1c(O)c(-c2ccc(O)c(O)c2)oc2cc(O)cc(O)c12,RT-4,ATP luminescence,72 h,92400
C=CC(=O)Nc1ccc(CCn2cc(C[C@@]3(O)C[C@@H]4c5cc(OCc6cc(C)cc(C)c6)c(OCc6cc(C)cc(C)c6)cc5CCN4[C@@H](C)C3)nn2)cc1,ASPC1,MTT,,536
O=C1C(=Cc2ccccc2)CN(C(=O)c2ccc(C(=O)N3CC(=Cc4ccccc4)C(=O)C(=Cc4ccccc4)C3)cc2)CC1=Cc1ccccc1,Molt4/C8,,,> 500000
NCCCOc1cc(NC(=O)c2cccc(C(=O)Nc3cc(OCCCN)c4ccccc4n3)n2)nc2ccccc12,WI-38,ATP luminescence,72 h,1600
Cc1cc(C)cc(COc2cc3c(cc2OCc2cc(C)cc(C)c2)C2CC(O)(Cc4cn(CCCCCCCCCCC(=O)Nc5cccc6c5C(=O)N(C5CCC(=O)NC5=O)C6=O)nn4)CC(C)N2CC3)c1 (stereo not drawn),ASPC1,MTT,,4800
O=C(Nc1ccc(Cl)cc1)c1ccc([N+](=O)[O-])o1,NHBE,resazurin,96 h,21400
NCCOc1cc(C(=O)Nc2cc(OCCN)c3ccccc3n2)nc(C(=O)Nc2cc(OCCN)c3ccccc3n2)c1,WI-38,ATP luminescence,72 h,11100
CC(C)=CCC[C@](C)(O)[C@H]1CC[C@]2(C)[C@@H]1[C@H](O)C[C@@H]1[C@@]3(C)CC[C@H](O[C@@H]4O[C@H](CO)[C@@H](O)[C@H](O)[C@H]4O[C@@H]4O[C@H](CO)[C@@H](O)[C@H](O)[C@H]4O)C(C)(C)[C@@H]3CC[C@]12C,NCI-H358,MTT,72 h,> 100000
COc1cc(Nc2nccc(-c3cnn4nc(OC)ccc34)n2)cc(C(F)(F)F)c1,KARPAS-299,ATP luminescence,,200
Cc1cc(C)cc(COc2cc3c(cc2OCc2cc(C)cc(C)c2)C2CC(O)(Cc4cn(CCC(=O)Nc5cccc6c5C(=O)N(C5CCC(=O)NC5=O)C6=O)nn4)CC(C)N2CC3)c1 (stereo not drawn),ASPC1,MTT,,3290
c1csc([I+]c2cccs2)c1,LS174T,trypan blue,48 h,~2500
CCN1C(=O)N(c2c(F)c(OC)cc(OC)c2F)Cc2cnc3[nH]c(CN4CCOCC4)cc3c21,AN3-CA,ATP luminescence,96 h,40.9
COc1cc(C(=O)c2cc(CCc3ccc(C)cc3)sc2N)cc(OC)c1OC,Molt4/C8,,,> 10000
C=C(C)C(=O)Nc1ccc(-c2c(-c3ccc(Oc4nccc(C)n4)c(F)c3)c3c(N)ncnc3n2C)cc1,RT-4,ATP luminescence,96 h,617
Cc1cc(C)cc(COc2cc3c(cc2OCc2cc(C)cc(C)c2)[C@H]2C[C@](O)(Cc4cn(Cc5ccc6ccccc6c5)nn4)C[C@H](C)N2CC3)c1,ASPC1,MTT,,601
CC(C)c1ccc(C2C(C#N)=C3N=C(N)c4ccccc4N3C3=C2C(=O)CCC3)cc1 (stereo not drawn),HMC3,imaging,,49100
C=CC(=O)Nc1cc(Nc2nccc(-c3cn(C)c4ccccc34)n2)c(OC)cc1N(C)CCN(C)C,HCC827,ATP luminescence,72 h,2.6
COc1cccc(Oc2ccccc2NC(=O)[C@H](C)NC(=O)c2cccc3ccccc23)c1,NCI-H358,,,1800
N=C(Nc1ccccc1)c1cc2c(-c3ccccc3)n[nH]c2c(Nc2ccccc2)n1,WI-38,MTS,48 h,1430
Cc1nc(Nc2ncc(C(=O)Nc3c(C)cccc3Cl)s2)cc(N2CCN(CCO)CC2)n1,HPAF-II,MTT,,~10000
CCN1CCN(c2ccc(Nc3cc(N(C)C(=O)Nc4c(Cl)c(OC)cc(OC)c4Cl)ncn3)cc2)CC1,AN3-CA,ATP luminescence,96 h,39.9
Cc1cc(C)cc(COc2cc3c(cc2OCc2cc(C)cc(C)c2)[C@H]2C[C@](O)(Cc4cn(Cc5ccc(-c6ccccc6)cc5)nn4)C[C@H](C)N2CC3)c1,ASPC1,MTT,,703
Nc1ccn([C@@H]2O[C@H](CO)[C@@H](O)C2(F)F)c(=O)n1,HPAF-II,MTT,,1450
CC(C)c1n[nH]c2c(Nc3ccccc3)nc(CNCc3ccccc3)cc12,WI-38,MTS,48 h,7000
O=C(Nc1cc(OCCN2CCCC2)c2ccccc2n1)c1cc(Cl)cc(C(=O)Nc2cc(OCCN3CCCC3)c3ccccc3n2)n1,WI-38,ATP luminescence,72 h,13700
CN1CCN(c2ccc3nc(-c4c(N)c5c(F)cccc5[nH]c4=O)[nH]c3c2)CC1,RT-4,MTT,5 days,100
CC(C)C[C@H](NC(=O)[C@H](Cc1ccccc1)NC(=O)c1cnccn1)B(O)O,DV-90,ATP luminescence,,13
CN(C)CCOc1cc(NC(=O)c2cc(Cl)cc(C(=O)Nc3cc(OCCN(C)C)c4ccccc4n3)n2)nc2ccccc12,WI-38,ATP luminescence,72 h,4000
[Cl-].[Cl-].[Ti+4].c1cc[cH-]c1.c1cc[cH-]c1,CAKI-1,XTT,72 h,> 200000
CNc1ncc2cc(-c3ccc(-c4cccc(C)n4)cc3Cl)c(=O)n(C[C@H]3OC[C@H](N)CO3)c2n1,HPAF-II,MTT,24 h,30200
O=c1c(O[C@@H]2O[C@H](CO)[C@@H](O)[C@H](O)[C@H]2O)c(-c2ccc(O)c(O)c2)oc2cc(O)cc(O)c12,RT-4,ATP luminescence,72 h,20100
COc1cc(C(=O)c2cc(C#Cc3ccc(C)cc3)sc2N)cc(OC)c1OC,Molt4/C8,,,> 10000
NCCCOc1cc(NC(=O)c2cc(OCc3c[nH]nn3)cc(C(=O)Nc3cc(OCCCN)c4ccccc4n3)n2)nc2ccccc12,WI-38,ATP luminescence,72 h,> 40000
Cc1cc(C)cc(COc2cc3c(cc2OCc2cc(C)cc(C)c2)[C@H]2C[C@](O)(Cc4cn(Cc5ccncc5)nn4)C[C@H](C)N2CC3)c1,ASPC1,MTT,,525
CNc1nc2ccccc2n2c(-c3cccc(OC)c3)cnc12,LS174T,neutral red,96 h,868
Cc1cc(C)cc(COc2cc3c(cc2OCc2cc(C)cc(C)c2)[C@H]2C[C@](O)(Cc4cn(Cc5ccc(S(C)(=O)=O)cc5)nn4)C[C@H](C)N2CC3)c1,ASPC1,MTT,,537
NCCOc1cc(NC(=O)c2cccc(C(=O)Nc3cc(OCCN)c4ccccc4n3)n2)nc2ccccc12,WI-38,ATP luminescence,72 h,1100
COc1cccc2c1C(=O)c1c(O)c3c(c(O)c1C2=O)C[C@@](O)(C(=O)CO)C[C@@H]3O[C@H]1C[C@H](N)[C@H](O)[C@H](C)O1,HME1,WST-1,72 h,50
NCCCOc1cc(NC(=O)c2cc(Cl)cc(C(=O)Nc3cc(OCCCN)c4ccccc4n3)n2)nc2ccccc12,WI-38,ATP luminescence,72 h,600
Cc1cccc(-n2ncc(Br)c(Br)c2=O)c1,NCI-H358,resazurin,96 h,210
O=C(Nc1cc(OCCN2CCCC2)c2ccccc2n1)c1cc(OCc2ccc(F)cc2)cc(C(=O)Nc2cc(OCCN3CCCC3)c3ccccc3n2)n1,WI-38,ATP luminescence,72 h,11400
Cc1cc(C)cc(COc2cc3c(cc2OCc2cc(C)cc(C)c2)C2CC(O)(Cc4cn(CCCCCCNC(=O)CNc5ccc6c(c5)C(=O)N(C5CCC(=O)NC5=O)C6=O)nn4)CC(C)N2CC3)c1 (stereo not drawn),ASPC1,MTT,,> 5000
